The results in this text go back to ChEMBL document CHEMBL5696442, “Discovery of type II inhibitors of TGFβ-activated kinase 1 (TAK1) and mitogen-activated protein kinase kinase kinase kinase 2 (MAP4K2)” (J Med Chem, 2015).

Type in all cases: cell-based
Assay [1] addresses p38 delta/gamma (Homo sapiens) (UniProt O15264+P53778). The assay can be described thus: Inhibition of p38delta/gamma Lys2 labeling site in human A-375 cells at 0.5 uM by KiNativ Profiling analysis relative to control.
For assay [2], the target named is Tyrosine-protein kinase ABL2 (Homo sapiens, UniProt P42684). The assay can be described thus: Inhibition of ARG Lys1 labeling site in human A-375 cells at 0.5 uM by KiNativ Profiling analysis relative to control. A digest of the protocol: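 Intact A375 melanoma cells were treated with compound at 5 or 0.5 μM, then lysed. Lysate kinases were labeled with a lysine-reactive ATP or ADP-biotin probe (KiNativ). Inhibition is read as protection of each kinase labeling site from probe labeling.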
Sequence of Tyrosine-protein kinase ABL2 (P42684 whole entry): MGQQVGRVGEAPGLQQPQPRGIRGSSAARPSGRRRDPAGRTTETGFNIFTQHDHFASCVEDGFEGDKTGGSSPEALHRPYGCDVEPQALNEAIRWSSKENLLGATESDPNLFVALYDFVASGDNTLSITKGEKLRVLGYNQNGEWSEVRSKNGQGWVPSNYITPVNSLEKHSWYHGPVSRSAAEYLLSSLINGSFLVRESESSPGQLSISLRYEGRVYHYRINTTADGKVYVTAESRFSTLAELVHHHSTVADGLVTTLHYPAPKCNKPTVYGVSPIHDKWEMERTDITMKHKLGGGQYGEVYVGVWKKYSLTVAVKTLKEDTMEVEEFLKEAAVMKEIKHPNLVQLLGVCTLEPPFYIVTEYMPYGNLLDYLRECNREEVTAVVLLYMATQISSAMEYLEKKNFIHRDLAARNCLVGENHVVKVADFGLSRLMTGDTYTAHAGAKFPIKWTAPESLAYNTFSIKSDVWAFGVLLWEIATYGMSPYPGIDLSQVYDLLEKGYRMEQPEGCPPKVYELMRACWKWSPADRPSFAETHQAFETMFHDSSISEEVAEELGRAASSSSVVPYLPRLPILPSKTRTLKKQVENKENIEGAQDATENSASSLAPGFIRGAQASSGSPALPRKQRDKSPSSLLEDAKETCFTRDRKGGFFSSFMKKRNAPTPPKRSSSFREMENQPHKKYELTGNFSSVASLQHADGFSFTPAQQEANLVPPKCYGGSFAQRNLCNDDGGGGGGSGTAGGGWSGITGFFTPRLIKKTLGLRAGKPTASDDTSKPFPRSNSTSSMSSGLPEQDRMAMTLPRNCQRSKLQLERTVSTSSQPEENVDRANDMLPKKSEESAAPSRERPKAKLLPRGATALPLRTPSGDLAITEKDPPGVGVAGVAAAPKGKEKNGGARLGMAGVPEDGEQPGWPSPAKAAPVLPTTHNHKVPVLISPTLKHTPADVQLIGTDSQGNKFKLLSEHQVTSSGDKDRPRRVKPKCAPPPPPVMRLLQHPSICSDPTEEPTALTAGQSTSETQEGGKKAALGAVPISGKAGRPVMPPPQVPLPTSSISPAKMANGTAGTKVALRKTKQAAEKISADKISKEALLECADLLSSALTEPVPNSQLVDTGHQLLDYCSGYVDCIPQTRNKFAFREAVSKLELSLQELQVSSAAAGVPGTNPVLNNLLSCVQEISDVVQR

Assay [3] concerns the target T1, Mitogen-activated protein kinase kinase kinase 2 (Homo sapiens) (UniProt Q9Y2U5).
T1 sequence (whole entry): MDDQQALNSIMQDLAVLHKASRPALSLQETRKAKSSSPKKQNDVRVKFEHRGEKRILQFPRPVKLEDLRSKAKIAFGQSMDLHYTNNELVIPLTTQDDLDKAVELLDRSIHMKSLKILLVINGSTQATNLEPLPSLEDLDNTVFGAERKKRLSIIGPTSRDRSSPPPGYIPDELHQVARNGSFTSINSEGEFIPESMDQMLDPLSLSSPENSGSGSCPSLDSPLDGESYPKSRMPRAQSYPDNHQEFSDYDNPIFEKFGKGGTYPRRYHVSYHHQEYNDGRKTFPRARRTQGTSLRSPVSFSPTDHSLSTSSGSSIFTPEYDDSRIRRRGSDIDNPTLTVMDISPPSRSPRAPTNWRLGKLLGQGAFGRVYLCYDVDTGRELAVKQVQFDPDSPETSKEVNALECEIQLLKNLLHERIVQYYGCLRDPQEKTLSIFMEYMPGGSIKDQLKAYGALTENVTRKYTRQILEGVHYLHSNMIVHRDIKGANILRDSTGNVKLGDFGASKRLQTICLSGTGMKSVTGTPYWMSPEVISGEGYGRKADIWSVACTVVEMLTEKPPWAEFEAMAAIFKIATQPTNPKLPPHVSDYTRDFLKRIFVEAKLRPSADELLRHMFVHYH
The assay can be described thus: Inhibition of MAP3K2 Lys1 labeling site harbouring VYLCYDVDTGRELAVKQVQFDPDSPETSKEVNALECEIQLLK in human A-375 cells at 5 uM by KiNativ Profiling analysis relative to control.

The target of assay [4] is Dual specificity mitogen-activated protein kinase kinase 2 (Homo sapiens) (UniProt P36507). The assay can be described thus: Inhibition of MAP2K2 Lys2 labeling site in human A-375 cells at 0.5 uM by KiNativ Profiling analysis relative to control.
Sequence of Dual specificity mitogen-activated protein kinase kinase 2 (Homo sapiens) (P36507 whole entry): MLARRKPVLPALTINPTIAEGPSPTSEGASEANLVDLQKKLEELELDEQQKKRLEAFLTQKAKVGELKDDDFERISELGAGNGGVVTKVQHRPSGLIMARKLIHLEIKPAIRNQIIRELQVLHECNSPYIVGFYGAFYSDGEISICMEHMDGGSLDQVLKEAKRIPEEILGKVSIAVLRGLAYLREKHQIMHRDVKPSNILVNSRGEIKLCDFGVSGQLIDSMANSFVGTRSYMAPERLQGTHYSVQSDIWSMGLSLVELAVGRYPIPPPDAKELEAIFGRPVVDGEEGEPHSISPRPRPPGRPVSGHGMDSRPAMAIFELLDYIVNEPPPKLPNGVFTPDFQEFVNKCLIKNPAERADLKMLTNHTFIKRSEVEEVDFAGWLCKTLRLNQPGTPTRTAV
In assay [5] the target is Serine/threonine-protein kinase Nek6 (Homo sapiens) (UniProt Q9HC98). The assay can be described thus: Inhibition of NEK6 Lys2 labeling site in human A-375 cells at 0.5 uM by KiNativ Profiling analysis relative to control.
Sequence of Serine/threonine-protein kinase Nek6 (Homo sapiens) (Q9HC98 whole entry, the tested form may be a part): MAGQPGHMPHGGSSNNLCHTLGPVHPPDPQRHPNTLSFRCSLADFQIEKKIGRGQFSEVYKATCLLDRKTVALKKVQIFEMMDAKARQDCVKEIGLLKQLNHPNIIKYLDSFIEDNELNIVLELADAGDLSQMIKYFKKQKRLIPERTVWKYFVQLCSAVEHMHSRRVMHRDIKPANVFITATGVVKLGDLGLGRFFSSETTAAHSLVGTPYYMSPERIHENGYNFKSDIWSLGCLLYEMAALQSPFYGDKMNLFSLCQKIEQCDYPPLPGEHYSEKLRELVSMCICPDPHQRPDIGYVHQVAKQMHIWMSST
For assay [6], the target named is Ribosomal protein S6 kinase alpha-1 (Homo sapiens) (UniProt Q15418). The assay can be described thus: Inhibition of RSK1 domain2 Lys2 labeling site in human A-375 cells at 0.5 uM by KiNativ Profiling analysis relative to control. A digest of the protocol:
(§1)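 Live A375 melanoma cells treated with compound at 5 or 0.5 μM, then lysed. Lysate kinases were labeled with a lysine-reactive ATP or ADP-biotin probe. Inhibition was read as protection of labeling sites from the probe.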

For assay [7], the target named is Ribosomal protein S6 kinase alpha-3 (Homo sapiens) (UniProt P51812). The assay can be described thus: Inhibition of RSK2 domain2 Lys2 labeling site in human A-375 cells at 0.5 uM by KiNativ Profiling analysis relative to control. In short, it runs like this:
as §1

The target of assay [8] is T2, Interleukin-1 receptor-associated kinase 4 (Homo sapiens) (UniProt Q9NWZ3).
T2 sequence (whole entry): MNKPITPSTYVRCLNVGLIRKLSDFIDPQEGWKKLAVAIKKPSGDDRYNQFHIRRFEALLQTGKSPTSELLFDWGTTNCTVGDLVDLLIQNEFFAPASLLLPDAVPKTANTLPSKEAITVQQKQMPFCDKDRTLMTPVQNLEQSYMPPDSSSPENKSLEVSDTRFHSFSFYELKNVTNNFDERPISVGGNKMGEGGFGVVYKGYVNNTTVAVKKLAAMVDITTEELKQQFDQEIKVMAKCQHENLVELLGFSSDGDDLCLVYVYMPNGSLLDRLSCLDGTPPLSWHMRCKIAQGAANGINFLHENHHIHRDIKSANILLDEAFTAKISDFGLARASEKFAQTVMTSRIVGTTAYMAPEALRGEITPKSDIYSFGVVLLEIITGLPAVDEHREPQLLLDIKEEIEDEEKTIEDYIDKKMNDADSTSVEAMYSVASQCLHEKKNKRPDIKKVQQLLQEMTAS
The assay can be described thus: Inhibition of IRAK4 Lys2 labeling site in human A-375 cells at 0.05 uM by KiNativ Profiling analysis relative to control.

Assay [9] addresses T3, Mitogen-activated protein kinase kinase kinase 3 (Homo sapiens) (UniProt Q99759).
T3 sequence (whole entry): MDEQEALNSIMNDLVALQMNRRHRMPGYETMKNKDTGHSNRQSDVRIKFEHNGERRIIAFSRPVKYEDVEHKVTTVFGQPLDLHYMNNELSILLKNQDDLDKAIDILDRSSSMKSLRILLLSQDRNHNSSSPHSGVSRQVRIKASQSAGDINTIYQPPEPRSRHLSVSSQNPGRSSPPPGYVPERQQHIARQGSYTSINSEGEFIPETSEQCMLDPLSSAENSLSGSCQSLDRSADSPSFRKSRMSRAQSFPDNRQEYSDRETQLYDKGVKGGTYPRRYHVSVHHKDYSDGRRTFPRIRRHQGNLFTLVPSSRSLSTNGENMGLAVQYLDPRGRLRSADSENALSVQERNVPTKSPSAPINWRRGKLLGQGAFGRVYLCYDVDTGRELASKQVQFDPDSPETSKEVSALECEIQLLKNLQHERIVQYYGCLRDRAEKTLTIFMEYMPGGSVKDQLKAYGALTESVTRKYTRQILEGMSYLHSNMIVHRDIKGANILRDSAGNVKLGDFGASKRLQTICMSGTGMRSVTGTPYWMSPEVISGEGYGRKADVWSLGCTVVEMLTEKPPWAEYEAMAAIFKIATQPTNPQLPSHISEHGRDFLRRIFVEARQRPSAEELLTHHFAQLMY
The assay can be described thus: Inhibition of MAP3K3 Lys1 labeling site in human A-375 cells at 0.05 uM by KiNativ Profiling analysis relative to control.

Assay [10] concerns the target Serine/threonine-protein kinase 25 (Homo sapiens) (UniProt O00506). The assay can be described thus: Inhibition of YSK1 ACT labeling site in human A-375 cells at 0.05 uM by KiNativ Profiling analysis relative to control.
Assay [11] addresses Serine/threonine-protein kinase 26 (Homo sapiens) (UniProt Q9P289). The assay can be described thus: Inhibition of MST4 Lys2 labeling site in human A-375 cells at 0.05 uM by KiNativ Profiling analysis relative to control.
The target of assay [12] is Serine/threonine-protein kinase WNK3 (Homo sapiens) (UniProt Q9BYP7). The assay can be described thus: Inhibition of Wnk3 Lys2 labeling site in human A-375 cells at 0.05 uM by KiNativ Profiling analysis relative to control.

Structures are written as SMILES.

Sequence of Serine/threonine-protein kinase 25 (Homo sapiens) (O00506 whole entry, looked up): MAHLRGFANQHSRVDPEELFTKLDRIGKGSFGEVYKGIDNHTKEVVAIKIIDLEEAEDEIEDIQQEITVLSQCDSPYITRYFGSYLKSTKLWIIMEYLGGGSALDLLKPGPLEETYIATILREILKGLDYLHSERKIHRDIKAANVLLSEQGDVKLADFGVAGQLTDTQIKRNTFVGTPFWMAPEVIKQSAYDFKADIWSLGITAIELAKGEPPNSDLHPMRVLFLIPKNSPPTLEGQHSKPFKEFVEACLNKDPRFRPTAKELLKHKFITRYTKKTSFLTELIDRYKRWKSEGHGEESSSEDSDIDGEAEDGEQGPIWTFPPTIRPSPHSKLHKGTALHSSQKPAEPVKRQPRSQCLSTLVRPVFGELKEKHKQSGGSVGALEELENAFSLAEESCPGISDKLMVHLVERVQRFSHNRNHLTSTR
Sequence of Serine/threonine-protein kinase 26 (Homo sapiens) (Q9P289 2-416 limits assumed): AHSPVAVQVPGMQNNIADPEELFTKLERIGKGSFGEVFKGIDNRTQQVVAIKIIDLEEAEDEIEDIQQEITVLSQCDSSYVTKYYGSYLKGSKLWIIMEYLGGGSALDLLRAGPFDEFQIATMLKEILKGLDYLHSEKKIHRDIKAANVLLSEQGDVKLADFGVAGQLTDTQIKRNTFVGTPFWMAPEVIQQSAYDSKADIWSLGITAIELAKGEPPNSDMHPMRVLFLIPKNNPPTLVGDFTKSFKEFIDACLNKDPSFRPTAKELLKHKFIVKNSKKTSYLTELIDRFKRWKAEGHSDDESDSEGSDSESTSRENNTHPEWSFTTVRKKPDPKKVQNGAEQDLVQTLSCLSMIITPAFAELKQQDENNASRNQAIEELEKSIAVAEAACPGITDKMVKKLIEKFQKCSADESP
Sequence of Ribosomal protein S6 kinase alpha-1 (Homo sapiens) (Q15418 whole entry, the tested form may be a part): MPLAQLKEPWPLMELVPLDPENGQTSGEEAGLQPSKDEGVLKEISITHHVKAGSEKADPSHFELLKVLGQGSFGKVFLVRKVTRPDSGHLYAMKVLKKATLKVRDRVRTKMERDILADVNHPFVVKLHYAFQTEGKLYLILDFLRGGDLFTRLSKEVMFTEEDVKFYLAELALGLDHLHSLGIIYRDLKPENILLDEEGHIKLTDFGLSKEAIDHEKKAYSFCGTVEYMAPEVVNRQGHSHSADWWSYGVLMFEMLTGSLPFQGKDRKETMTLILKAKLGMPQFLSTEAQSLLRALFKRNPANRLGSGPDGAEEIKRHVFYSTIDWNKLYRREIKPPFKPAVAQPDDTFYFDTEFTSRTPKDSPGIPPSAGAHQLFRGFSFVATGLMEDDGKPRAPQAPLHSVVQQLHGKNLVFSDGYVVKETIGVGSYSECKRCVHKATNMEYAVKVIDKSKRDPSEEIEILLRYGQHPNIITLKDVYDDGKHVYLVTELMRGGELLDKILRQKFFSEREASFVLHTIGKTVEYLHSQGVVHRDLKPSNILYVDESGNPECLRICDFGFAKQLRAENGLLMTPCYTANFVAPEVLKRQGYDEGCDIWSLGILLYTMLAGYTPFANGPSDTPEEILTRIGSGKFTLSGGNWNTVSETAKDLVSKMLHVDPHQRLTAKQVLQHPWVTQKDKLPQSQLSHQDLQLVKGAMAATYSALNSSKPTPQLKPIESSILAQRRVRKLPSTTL
Sequence of Ribosomal protein S6 kinase alpha-3 (Homo sapiens) (P51812 whole entry, the tested form may be a part): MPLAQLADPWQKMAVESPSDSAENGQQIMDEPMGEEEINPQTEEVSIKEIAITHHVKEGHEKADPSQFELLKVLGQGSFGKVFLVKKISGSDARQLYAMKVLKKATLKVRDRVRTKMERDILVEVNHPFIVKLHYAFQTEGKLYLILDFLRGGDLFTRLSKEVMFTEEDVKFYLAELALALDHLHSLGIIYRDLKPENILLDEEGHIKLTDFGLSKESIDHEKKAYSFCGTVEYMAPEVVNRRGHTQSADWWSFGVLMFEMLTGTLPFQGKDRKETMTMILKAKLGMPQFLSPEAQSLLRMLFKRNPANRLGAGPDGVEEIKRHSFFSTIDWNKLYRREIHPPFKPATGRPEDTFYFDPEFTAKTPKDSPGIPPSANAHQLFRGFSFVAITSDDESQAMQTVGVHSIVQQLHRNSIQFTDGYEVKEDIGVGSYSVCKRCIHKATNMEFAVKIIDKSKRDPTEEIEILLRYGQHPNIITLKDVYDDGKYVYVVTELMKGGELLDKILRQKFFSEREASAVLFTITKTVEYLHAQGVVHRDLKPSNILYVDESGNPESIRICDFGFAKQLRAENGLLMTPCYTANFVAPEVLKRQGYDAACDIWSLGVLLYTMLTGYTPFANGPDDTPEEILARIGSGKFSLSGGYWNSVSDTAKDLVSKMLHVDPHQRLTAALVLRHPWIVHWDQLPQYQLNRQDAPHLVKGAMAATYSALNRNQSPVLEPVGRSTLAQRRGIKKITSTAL

With `CCN1CCN(Cc2ccc(NC(=O)c3ccc(C)c(/C=C/c4cnc5[nH]ccc5c4OC)c3)cc2C(F)(F)F)CC1`, the inhibition (in general, the relative decrease from the control value, in per cent) in assay [1] was 25.2%; in assay [2] it was over 90%; in assay [3], 55.5%; in assay [4], 1.8%; in assay [5], 10.7%; in [6] it was 1.6%. Besides, the inhibition in assay [7] is 6.2%; in [8], 9.7%; in assay [9], 31%; in [10], 13.5%; in [11], 9.1%; in assay [12] it was 7.1%.
Consider `CCN1CCN(Cc2ccc(NC(=O)c3ccc(C)c(Oc4ccnc5[nH]ccc45)c3)cc2C(F)(F)F)CC1`, for which the inhibition in assay [1] was 86.2%; in [2], 85.5%; in assay [3], 42.3%; in assay [4] it was -3.9%; in assay [5], 7.8%; in assay [6], 3%. The inhibition is -0.1% in assay [7]; 6.9% in assay [8]; 16.7% in assay [9]; 22.4% in assay [10]; -0.7% in assay [11]; -3.5% in [12].
